# UPR XBP1 act – adaptive UPR (XBP1) activation; hit rate 0.33% among 330,000; AID 463104; activation, % at 20 µM; CHO-XBP1 luciferase reporter, IRE1-XBP1 UPR activation, luminescence; percent of tunicamycin response, DMSO as zero;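 active = versus positive control, 20 µM dose yields 30% or more activation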
#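 assay system = CHO-XBP1 luciferase reporter cells | amount = 1000 cells/well | buffer or medium = F12 plus 10% FBS | compound dosing = single point, 20 µM final compound, 1% DMSO | incubation = 16-18 h cell attachment at 37 °C, then 6 h compound exposure | detection = Steady-Glo luminescence read | controls = tunicamycin 10 µg/mL and vehicle-only wells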
# 697 NFkB inh – inhibitors of the PMA/ionomycin-induced NF-kB reporter in 697 B cells | 697 B-cell NF-kB luciferase reporter, 16 h | inhibition, % at 4 µM | hit rate 0.33% among 330,000 | AID 435022; in the data active = inhibition above about 35%
# Jurkat NFkB inh – lowers PMA/ionomycin-induced NF-kB signal in Jurkat cells; PMA/ionomycin-induced NF-kB luciferase reporter, luminescence; hit rate 0.53% among 330,000; inhibition, % at 4 µM; in the data active = inhibition above about 50%
# CHOP UPR activ – activators of apoptotic arm of unfolded protein response (CHOP). AID 449763. CHO-CHOP luciferase reporter, UPR activation, luminescence; percent of tunicamycin response over DMSO baseline. hit rate 0.34% among 330,000. activation, % at 10 µM;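 active = at 10 µM dose, activation of 40% or more, normalized to positive control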
#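 System: CHO-CHOP luciferase reporter cell line; amount: 500 cells/well; buffer or medium: F12 medium containing 10% fetal bovine serum; incubation: 6 h compound exposure at 37 °C after overnight seeding; measured by: luciferase luminescence after 10 min with Steady-Glo reagent; evaluation: % reporter activation, DMSO baseline versus tunicamycin full activation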
# CHOP inhibitor – inhibitors of CHOP induction in ER stress response | CHO-K1 CHOP-promoter luciferase, tunicamycin-induced, 15-18 h | inhibition, % at 10 µM | hit rate 3.8% among 220,000;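 active = compounds that reduced the stress-induced luciferase reporter signal by more than about 70% of percent inhibition, limit read from the data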
# CHOP confirm – confirmation of CHOP induction inhibitors; inhibition, % at 10 µM; CHO-CHOP promoter luciferase reporter, tunicamycin-induced, luminescence; shares compounds with CHOP inhibitor; hit rate 45% among 2,100;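 active = mean of three repeat readings of reporter signal inhibition above a set limit, cut at about 70% in these data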
# Hits are given with their value; n = inactive; x = not tested or not shown. This is one part of a sample in which hits are shown more often than they occur.
SMILES,UPR XBP1 act,697 NFkB inh,Jurkat NFkB inh,CHOP UPR activ,CHOP inhibitor,CHOP confirm
CC(=O)Nc1cccc(C(=O)OCC(=O)NNC(=O)c2cccs2)c1,n,n,n,n,x,x
COc1cc(C(=O)OC(C)C(=O)NC(=O)NC2CCCCC2)ccc1OC(F)F (configuration not stated),n,n,n,n,x,x
CS(=O)(=O)N1CCC(Oc2cccc(C(=O)NCCCOc3cccnc3)c2)CC1,n,n,n,n,x,x
O=C(C1CC(=O)N(c2ccccc2)C1)N1CCCCCC1 (configuration not stated),n,n,n,n,x,x
CC(CCc1ccccc1)NC(=O)c1ccc(F)cc1 (configuration not stated),n,n,n,n,x,x
CCCN(CC(=O)Nc1ccccc1C)C(=O)Cc1n[nH]c(=O)c2ccccc12,n,n,n,n,x,x
COc1ccc(C2NCCc3c2[nH]c2ccccc32)cc1CSc1nc2ccccc2s1 (configuration not stated),x,x,x,x,99,n
COc1ccccc1C(=O)NC(=Nc1nc2ccccc2o1)NC(=O)c1ccccc1OC,n,n,n,n,106,134
Cc1cc(C)c2nc(C(F)(F)F)c(C#N)c(N)c2c1,n,n,n,n,106,116
Cc1cc2ncn(/N=C/c3ccc4c(c3)OCO4)c2cc1C,n,n,n,n,96,n
Cc1ccc(C(=O)Nc2ccc(N3CCN(C)CC3)cc2)cc1C,n,n,n,n,x,x
CC1=C(CO)C(=O)OC([C@@H](C)C2CC[C@H]3C4C[C@H]5O[C@]56[C@@H](O)C=CC(=O)[C@]6(C)C4CC[C@]23C)C1 (some centres not stated),x,x,x,x,107,106
CCOc1cc(N2CCOCC2)c(OCC)cc1NC(=O)c1cc(-c2ccco2)nc2ccccc12,n,n,n,n,105,n
CSc1ccc(CN2CCC(CO)(CCOc3ccccc3)CC2)cc1,n,n,n,n,x,x
CCN(CC)c1ccc2cc(/C(N)=N/NC(=O)c3cccs3)c(=O)oc2c1,93,n,n,n,102,n
CC(=O)c1ccc(OCC(=O)OCc2cc(-c3ccco3)on2)cc1,n,n,n,n,x,x
O=C1C(Nc2ccc(O)cc2)=C/C(=N/S(=O)(=O)c2cccs2)c2ccccc21,x,x,x,x,108,110
O=C1CC(C(=O)Nc2ccc(Cl)cc2)S/C(=N\N=C\c2ccco2)N1 (configuration not stated),n,n,n,n,n,x
COc1ccc(NC(=S)N2CCN(C(=O)C3CCCO3)CC2)cc1 (configuration not stated),n,n,n,n,x,x
COc1ccc(Cc2nc3ccccc3n2CC(=O)N/N=C/c2ccc(C)cc2O)cc1OC,n,n,n,n,104,103
CCOc1ccc(-c2cc(N)n(S(=O)(=O)c3ccc(OC)cc3)n2)cc1,n,n,n,n,n,x
O=C1CC(C(=O)Nc2ccc(Cl)c(Cl)c2)S/C(=N\N=C\c2ccco2)N1 (configuration not stated),n,n,n,n,100.1,n
CC(/C=C1\SC(=O)N(CC(=O)Nc2ccc(O)cc2)C1=O)=C\c1ccccc1,n,n,n,n,96.2,n
Cc1cc(=O)n2c3c(sc2n1)C(=O)N(Cc1ccccc1)C3=O,n,n,n,n,105,n
C[C@H](O)CC(=O)O,n,n,n,n,x,x
SMILES,UPR XBP1 act,697 NFkB inh,Jurkat NFkB inh,CHOP UPR activ,CHOP inhibitor,CHOP confirm
COc1ccc(C2(O)CC3CCC(C2)N3c2nc(C)cc(C)c2C#N)cc1 (configuration not stated),n,n,n,n,101,n
COc1ccc(N2CCN(Cc3cc(=O)oc4cc(C)c(Cl)cc34)CC2)cc1,n,n,n,n,96,n
COC(=O)c1ccccc1NC(=O)CSc1ncn[nH]1,n,n,n,n,n,x
c1ccc(Nc2ccc3c4c(cccc24)CC3)cc1,n,n,n,n,100,n
CCCCCc1ccc(OCCOCCn2c[n+](C)c3ccccc32)c(CCCCC)c1,x,x,x,x,108,122
CCn1c(O)c(/C=C2\C=NN=C2c2ccccc2)sc1=S,n,n,n,n,98.2,n
CC(C)(C)c1cnnn1-c1ccc(C=O)cc1,n,n,n,n,n,x
Cc1ccc2oc(-c3cccc(NC(=O)c4cc(-n5cnnc5)ccc4Cl)c3)nc2c1,n,n,n,n,102,n
CC(NC(=O)C(C)N1CCN(Cc2ccccc2)CC1)c1ccc(F)cc1 (configuration not stated),n,n,n,n,x,x
Cc1nc(N2CCN(c3ccccc3)CC2)[nH]c(=O)c1CCC(C)C,n,n,n,n,n,x
CCOC(=O)C(NC(=O)Nc1cccc(C)n1)(OCC(F)(F)F)C(F)(F)F (configuration not stated),n,n,n,n,106,95
COc1ccccc1NS(=O)(=O)c1ccc(C(=O)N2CC(C)OC(C)C2)cc1 (configuration not stated),n,n,n,n,x,x
CC(/C=N/Nc1nnc2c(n1)[nH]c1ccccc12)=C\c1ccco1,n,n,n,n,107.1,n
CCCCCc1c(C)nc(Nc2ccccc2)[nH]c1=O,n,n,n,n,104,86
CN(Cc1ccn[nH]1)C(=O)C1CCC(=O)N(Cc2cccc(C(F)(F)F)c2)C1 (configuration not stated),n,n,n,n,x,x
CCCCOc1ccc(/C=C/C(=O)Nc2ccc(C(N)=O)cc2)cc1,n,n,n,n,n,x
CC(C)OC(=O)n1c(=S)oc2ccccc21,n,n,n,n,n,x
Cc1ccc(NC2=C/C(=N\S(=O)(=O)c3cccs3)c3ccccc3C2=O)c(C)c1,n,n,n,n,x,119
Cc1ccc(S(=O)(=O)N(C)CC(O)Cn2c3ccccc3c3ccccc32)cc1 (configuration not stated),n,n,n,n,100.9,n
CCc1ccc(S(=O)(=O)/N=C2\C=C(Nc3cccc(C(=O)O)c3)C(=O)c3ccccc32)cc1,n,n,n,n,x,x
COc1ccc(/C=C(\C#N)c2nc3ccc(C)cc3[nH]2)cc1Oc1ccc(C(F)(F)F)cc1[N+](=O)[O-],n,n,n,n,102,n
CC1/C(=N/O)CC(c2ccccc2)NC1c1ccccc1 (configuration not stated),n,n,n,n,n,x
COc1cccc(-n2c(C)nc3c(cnn3-c3ccc(Cl)cc3)c2=O)c1,n,n,n,n,n,x
COc1ccc(Cl)cc1NC(=O)c1cc(-c2cc(C)ccc2O)n[nH]1,n,n,n,n,100,n
COc1ccc(-c2[nH]ncc2N=Nc2cc(C)cc(C)c2)cc1,n,n,n,n,104,102
C[C@H]1CN([C@@H](C)CO)C(=O)c2cccc(NC(=O)c3cnccn3)c2O[C@@H]1CN(C)S(=O)(=O)c1ccc(F)cc1,n,n,n,n,x,x
CC1(c2ccc3noc(-c4cccc(F)c4)c3c2)OCCO1,n,n,n,n,n,x
COCCn1cnc2c(c1=O)c1nc3ccccc3nc1n2/N=C/c1cccc(OC)c1,n,n,n,n,101,107
Cc1c(NC(=O)c2cc(-c3ccccc3)nc3ccccc23)c(=O)n(-c2ccccc2)n1C,n,n,n,n,x,x
O=C(Cn1nc(-c2ccccc2)ccc1=O)N1CCCCC1,n,n,n,n,x,x
